# According to PMC5167242 (Neoplasia (New York, N.Y.), 2016):
# Values joined by “and” are separate entries in the source; they are usually repeats but may differ in a detail not shown here. Equal entries are not always repeated.
# Columns and labels:
# [1] = target: VEGFR1-3 tyrosine kinases; conditions: biochemical assays; cited from earlier work
# [2] = test system: SNU16 gastric carcinoma FGFR2 amplified xenograft; test: SNU16 xenograft tumor growth; format: in vivo, mice; conditions: day 30 after implant
# Outline: (§1)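 Female NCr-nu/nu mice (6 weeks old, specific pathogen free) received subcutaneous flank tumor fragments. Tumors were measured by caliper twice weekly, with volume = (length × width²)/2. Best %T/C = (median treated volume / median control volume) × 100.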
# H1299 cells [3] = test: TUNEL apoptosis assay, H1299; format: cell-based, human; conditions: H1299, 10 μM (IC50); 4, 24, 48 and 72 hours
# [4] = test system: tumor type cell lines with wt FGFR1 and wt FGFR2; test: cell viability assay; format: cell-based; conditions: Homo sapiens, 72 h
# Outline: (§2)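 Cell lines were grown in RPMI with 1% glutamine and 10% FBS. Cells were exposed to test compound (0.01–50 μM; 10 mM DMSO stock) 48 h after seeding. MTS was added 72 h after treatment and read at 490 nm after 2 h incubation. IC50 was calculated by software and reported as arithmetic mean + SEM.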
# [5] = after 21 days of treatment, just before the daily oral dose of 10 mg, cited from earlier work
# [6] = target: PDGFRα/β tyrosine kinases; conditions: biochemical assays; cited from earlier work
# [7] = test system: DMS114 (SCLC) FGFR1 amplified xenograft; test: DMS114 xenograft tumor growth; format: in vivo, mice
# Outline: as §1
# DMS114 cells [8] = test: TUNEL apoptosis assay, DMS114; format: cell-based, human; conditions: DMS114, 1 μM (IC50); 4, 24, 48 and 72 hours
# H1299 cells [9] = test: cell cycle perturbation, flow cytometry of DNA content, H1299; format: cell-based, human; conditions: H1299, 10 μM (IC50); 4, 24, 48 and 72 hours
# [10] = test system: H1299 (NSCLC) FGFR1 wt xenograft; test: H1299 xenograft tumor growth; format: in vivo, mice; conditions: for Best T/C%: day 38 after implant
# Outline: as §1
# [11] = test system: H1581 (NSCLC) FGFR1 amplified xenograft; test: H1581 xenograft tumor growth; format: in vivo, mice; conditions: for Best T/C%: day 27 after implant
# Outline: as §1
# FGFR1-3 tyrosine kinases = conditions: biochemical assays; cited from earlier work
# [12] = test system: breast cancer patients with FGF-aberrant (FGFR1 and/or FGF3/4/19 gene amplified) tumors; conditions: among 12 breast cancer patients with FGF-aberrant tumors; cited from earlier work
# DMS114 cells [13] = test: cell cycle perturbation, flow cytometry of DNA content, DMS114; format: cell-based, human; conditions: DMS114, 1 μM (IC50); starting at 24 hours and persisting up to 48 hours
# H1299 cells [14] = test: cell viability assay; format: cell-based; conditions: Homo sapiens, NCI-H1299
# Outline: as §2
# [15] = pharmacokinetics after 12 daily oral doses in lung xenograft bearing mice; format: in vivo; conditions: for tumor/plasma ratio: lung xenografts
# [16] = test system: MNK45 gastric carcinoma FGFR2 wt xenograft; test: MNK45 xenograft tumor growth; format: in vivo, mice
# Outline: as §1
# [17] = test system: FGFR1 amplified and FGFR2 amplified or mutated cancer cell lines; test: cell viability assay; format: cell-based, human
# Outline: as §2
# DMS114 cells [18] = test: cell viability assay; format: cell-based; conditions: Homo sapiens, DMS-114
# Outline: as §2
# [19] = test system: MFE296 endometrial carcinoma FGFR2 mutated xenograft; test: MFE296 xenograft tumor growth; format: in vivo, mice
# Outline: as §1
# [20] = test system: HEC1A endometrial carcinoma FGFR2 wt xenograft; test: HEC1A xenograft tumor growth; format: in vivo, mice; conditions: for Best T/C%: HEC1A
# Outline: as §1
# [21] = NCr-nu/nu, mouse, tumor and plasma, po
compound,measurement,setting,value
CNC(=O)c1cccc2cc(Oc3ccnc4cc(OCC5(N)CC5)c(OC)cc34)ccc12 [lucitanib],Kd,[1],< 100 nM
same,Best T/C%,"[2]; SNU16, 2.5 mg/kg orally daily for 30 days",40 (30) %
same,Best T/C%,"[2]; SNU16, 5 mg/kg orally daily for 30 days",32 (30) %
same,Best T/C%,"[2]; SNU16, 10 mg/kg orally daily for 30 days",16 (30) %
same,Best T/C%,"[2]; SNU16, 20 mg/kg orally daily for 30 days",14 (30) %
same,apoptosis by TUNEL assay,H1299 cells [3],no apoptosis was detected
same,IC50,[4],3000 to 23000 nM
same,tumor drug concentration relative to concomitant plasma drug concentration,[5],25 fold
same,tumor drug concentration,[5]; breast cancer biopsy from a person,11 µM
same,Kd,[6],< 100 nM
same,Best T/C%,"[7]; DMS114, 2.5 mg/kg orally daily for 30 days, day 44 after implant",45 (44) %
same,Best T/C%,"[7]; DMS114, 5 mg/kg orally daily for 30 days, day 46 after implant",20% and 20 (46) %
same,Best T/C%,"[7]; DMS114, 10 mg/kg orally daily for 30 days, day 44 after implant",16 (44) %
same,Best T/C%,"[7]; DMS114, 20 mg/kg orally daily for 30 days, day 44 after implant",12 (44) %
same,tumor regressions,"[7]; DMS114 lung xenograft, any dose schedule, best effect tumor stabilization",No tumor regressions
same,apoptosis by TUNEL assay,DMS114 cells [8],no apoptosis was detected
same,perturbation of the cell cycle,H1299 cells [9],late S-G2/M blockade
same,Best T/C%,"[10]; H1299, 2.5 mg/kg orally daily for 30 days",55 (38) %
same,Best T/C%,"[10]; H1299, 5 mg/kg orally daily for 30 days",41% and 41 (38) %
same,Best T/C%,"[10]; H1299, 10 mg/kg orally daily for 30 days",28 (38) %
same,Best T/C%,"[10]; H1299, 20 mg/kg orally daily for 30 days",24 (38) %
same,tumor regressions,"[10]; H1299 lung xenograft, any dose schedule, best effect tumor stabilization",No tumor regressions
same,Best T/C%,"[11]; H1581, 2.5 mg/kg orally daily for 30 days",46 (27) %
same,Best T/C%,"[11]; H1581, 5 mg/kg orally daily for 30 days",24% and 24 (27) %
same,Best T/C%,"[11]; H1581, 10 mg/kg orally daily for 30 days",21 (27) %
same,Best T/C%,"[11]; H1581, 20 mg/kg orally daily for 30 days",16 (27) %
same,tumor regressions,"[11]; H1581 lung xenograft, any dose schedule, best effect tumor stabilization",No tumor regressions
same,Kd,FGFR1-3 tyrosine kinases,< 100 nM
same,confirmed objective RECIST responses,[12],4
same,unconfirmed objective RECIST responses,[12],2
same,perturbation of the cell cycle,DMS114 cells [13],G1 block
same,IC50,H1299 cells [14],10000 nM
same,tumor/plasma ratio,[15]; 4 hours after the last of 12 daily oral doses,2.5
same,tumor/plasma ratio,[15]; 24 hours after the last of 12 daily oral doses,24.8
same,tumor drug concentration at 4 hours relative to in vitro IC50,"[15]; FGFR1 amplified H1581 and DMS114 tumors, higher than IC50 values",3 to 26 fold
same,Kp at 4 h,[15]; [21],2.5 ± 0.7
same,Kp at 24 h,[15]; [21],24.8 ± 7.4
same,Best T/C%,"[16]; MNK45, 2.5 mg/kg orally daily for 30 days, day 28 after implant",22 (28) %
same,Best T/C%,"[16]; MNK45, 5 mg/kg orally daily for 30 days, day 28 after implant",12 (28) %
same,Best T/C%,"[16]; MNK45, 10 mg/kg orally daily for 30 days, day 32 after implant",10 (32) %
same,Best T/C%,"[16]; MNK45, 20 mg/kg orally daily for 30 days, day 32 after implant",7 (32) %
same,tumor regressions,"[16]; MNK45 wt FGFR2, 20 mg/kg (data not shown)",3 out of 10 mice
same,IC50 lower in FGFR2 amplified or mutated cell lines than in FGFR2 wt cells,[17]; FGFR2 amplified or mutated cell lines vs FGFR2 wt cells,10 fold
same,IC50,"[17]; Homo sapiens, 72 h",45 to 3160 nM
same,IC50,DMS114 cells [18],1000 nM
same,Best T/C%,"[19]; MFE296, 2.5 mg/kg orally daily for 30 days, day 28 after implant",36 (28) %
same,Best T/C%,"[19]; MFE296, 5 mg/kg orally daily for 30 days, day 25 after implant",34 (25) %
same,Best T/C%,"[19]; MFE296, 10 mg/kg orally daily for 30 days, day 30 after implant",22 (30) %
same,Best T/C%,"[19]; MFE296, 20 mg/kg orally daily for 30 days, day 25 after implant",17 (25) %
same,tumor regressions,"[20]; HEC1A wt FGFR2, 20 mg/kg (data not shown)",2 out of 10 mice
same,Best T/C%,"[20]; 2.5 mg/kg orally daily for 30 days, day 45 after implant",29 (45) %
same,Best T/C%,"[20]; 5 mg/kg orally daily for 30 days, day 47 after implant",17 (47) %
same,Best T/C%,"[20]; 10 mg/kg orally daily for 30 days, day 45 after implant",12 (45) %
same,Best T/C%,"[20]; 20 mg/kg orally daily for 30 days, day 49 after implant",10 (49) %
